# Published values gathered from unrelated publications.
# Protocols differ between the studies behind these lines.
# Cell line: K562
Compound,read-out,action,technique,time,notes,IC50 [nM]
CCCCCC/C=C1\CC2C=CC=CC1C2C1CCCCC1=O (centres unmarked),cell growth or viability,,flow cytometry,,,17
CCCCN(Cc1ccc(C(=O)NO)cc1)C(=O)Nc1ccccc1,cell growth or viability,,ATP luminescence,72 h,,2260
O=C1CCCCC1C1C2C=CC=CC1/C(=C/Cc1ccccc1)C2 (centres unmarked),cell growth or viability,,flow cytometry,,,38
CC(C)[C@H](N)C(=O)N1CCC[C@H]1B(O)O,cell growth or viability,,ATP luminescence,48 h,,> 60000
CC(=O)O[C@@H]1OC=C2[C@@H](OC(C)=O)C[C@H]3[C@]4(C)CC[C@H]5C(C)(C)CCC[C@]5(C)[C@H]4C[C@@H](O)[C@]3(C)[C@H]21,NF-κB activity,inhibitor,luciferase,,TNF-stimulated,6000
C[C@H](O)C(=O)CCCCCCC(=O)Nc1cccc(-c2cn(-c3ccccc3)nn2)c1,cell growth or viability,,thymidine uptake,,,7120
C#CCSc1nc(Sc2nnnn2-c2ccccc2)c2nnn(Cc3ccc(OC)cc3)c2n1,cell growth or viability,,MTS,6 days,,7240
COc1cc(C=NNc2ncnc3c2cnn3-c2ccccc2)ccc1O,cell growth or viability,,XTT,72 h,,3240
O=C1NCCc2[nH]c(-c3ccncc3)cc21,cell growth or viability,,,,,> 10000
CCOC(=O)CCC1=CC2C=CC=CC1C2C1CCCCC1=O (centres unmarked),cell growth or viability,,flow cytometry,,,21
CCCON(Cc1ccc(C(=O)NO)cc1)C(=O)Nc1ccccc1,cell growth or viability,,ATP luminescence,72 h,,1770
CC(C)(C)SCCCC1=CC2C=CC=CC1C2C1CCCCC1=O (centres unmarked),cell growth or viability,,flow cytometry,,,28
CC(C)C[C@H](NC(=O)[C@H](Cc1ccccc1)NC(=O)c1cnccn1)B(O)O,cell growth or viability,,ATP luminescence,,,5.6
C[C@@H](O)C(=O)CCCCCCC(=O)Nc1ccccc1,cell growth or viability,,thymidine uptake,,,62500
Cc1c(O)c(=O)ccn1CCO,cell growth or viability,,MTT,72 h,,≥ 100000
CC(=O)OCCC1=CC2C=CC=CC1C2C1CCCCC1=O (centres unmarked),cell growth or viability,,flow cytometry,,,39
CN1c2ccccc2C(=O)N2[C@H](C(=O)Nc3ccc(/C=C/C(=O)NO)cc3)Cc3c([nH]c4ccccc34)[C@@H]12,cell growth or viability,,,,,1000
